{
  "source": "paper PMC7501995",
  "about": "(Cell metabolism, 2020)",
  "key": {"αTC1-6 alpha cells": {"tested_on": "αTC1-6 alpha cells", "experiment": "Alpha cell glucagon expression and secretion", "assay_type": "cell-based, mouse", "details": "αTC1-6 cells", "in_short": "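αTC1-6 mouse alpha cells grown in DMEM with 10% FBS, 16.7 mM glucose, 1 mM sodium pyruvate and 15 mM HEPES at 37°C, 5% CO2. Cells exposed to 5 µM test compound or vehicle for 1 h. Low-glucose secretion run at 1.67 mM glucose. Secreted glucagon measured by mouse glucagon ELISA; protein measured by BCA assay.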"}, "[1]": {"tested_on": "primary mouse hepatocytes", "experiment": "Hepatocyte cAMP production", "assay_type": "cell-based", "in_short": "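Primary hepatocytes came from anesthetized lean chow-fed male C57BL/6J mice, liver-specific glucagon receptor knockout mice, or Txnip-deficient mice. They were plated on collagen at 3 × 10^5 cells/well in serum-free DMEM and left 4 h to attach. Medium was then changed and cells were exposed to graded test-compound concentrations with glucagon for 24h. Cells were washed twice in PBS and harvested in 0.1M HCl. Intracellular cAMP was measured by direct immunoassay; n = 3 independent experiments.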"}, "[2]": {"tested_on": "polymerase II (Pol II) binding to the TXNIP promoter", "experiment": "Chromatin immunoprecipitation of Pol II in INS-1 cells", "assay_type": "cell-based, rat", "details": "ChIP", "in_short": "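INS-1 cells crosslinked in 1% formaldehyde/PBS for 15 min, then quenched with glycine. Lysed in SDS/Triton buffer, pH 8.1, with protease inhibitors, and sonicated (10 × 30 s pulses). 500 µg precleared lysate incubated with 4 µg anti-Pol II antibody or control IgG overnight at 4°C; 1/10 kept as input. Complexes captured on Protein A-Sepharose for 3 h, then washed in lysis, wash, LiCl and TE buffers. Regions probed: E-box, upstream TXNIP and IRS2 site. n = 3 independent experiments.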"}, "human TXNIP promoter": {"tested_on": "human TXNIP promoter", "assay_type": "cell-based", "details": "INS-1 cells, 25 mM glucose, 5 μM, 24 h", "in_short": "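INS-1 cells transfected with SV40-E-box or SV40-Control firefly plasmid (0.4 µg/mL) plus pRL-TK renilla control (10 ng/mL). After 18 h, switched to 5 mM glucose for 6 h, then to 25 mM glucose. Treated with or without 5 µM test compound for 24 h. Read by dual-luciferase assay; n = 6 independent experiments.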"}},
  "data": [
    {"compound": "CS(=O)(=O)NCC1CCCN(c2ncnc3ccc(C(F)(F)F)cc23)C1", "note": "(centres unmarked) [SRI-37330, N-((1-(6-(trifluoromethyl)quinazolin-4-yl)piperidin-3-yl)methyl)methanesulfonamide]", "values": [
      {"measurement": "glucagon content", "setting": "αTC1-6 alpha cells; 5 μM, 1h", "value": "did not lower proglucgon gene expression or glucagon content"},
      {"measurement": "glucagon secretion", "setting": "αTC1-6 alpha cells; 5 μM, 1h", "value": "significantly lower glucagon secretion"},
      {"measurement": "proglucagon gene expression", "setting": "αTC1-6 alpha cells; 5 μM, 24 h", "value": "did not lower proglucgon gene expression or glucagon content"},
      {"measurement": "glucagon secretion in the context of low glucose", "setting": "αTC1-6 alpha cells; 1.67 mM glucose", "value": "no effect on glucagon secretion"},
      {"measurement": "glucagon secretion maximally stimulated by arginine and norepinephrine", "setting": "αTC1-6 alpha cells; arginine 20 mM, norepinephrine 10 μM", "value": "no longer able to inhibit glucagon secretion"},
      {"measurement": "cAMP production", "setting": "[1]; GcgR−/−L hepatocytes, glucagon present", "value": "no longer able to inhibit hepatocyte glucose output or cAMP production"},
      {"measurement": "glucagon-induced cAMP production", "setting": "[1]; primary hepatocytes of TXNIP-deficient mice", "value": "maintained its ability to block glucose output and glucagon-induced cAMP production"},
      {"measurement": "glucagon-induced production of cAMP", "setting": "[1]; wild-type primary hepatocytes, 24h, glucagon", "value": "significantly downregulated in a dose-dependent manner"},
      {"measurement": "Pol II binding to the E-box motif region of the TXNIP promoter", "setting": "[2]", "value": "effectively inhibited"},
      {"measurement": "Pol II binding to upstream TXNIP promoter region and to IRS2 site", "setting": "[2]", "value": "but not to an upstream TXNIP promoter region or to an established Pol II binding site"},
      {"measurement": "effect on heterologous SV40 promoter coupled with the TXNIP E-box motif", "setting": "human TXNIP promoter", "value": "confer SRI-37330 responsiveness"}
    ]}
  ]
}
